In the library only some 0.6% were active in any assay of this set; here they are far more common.
GSK3A inh: blocks human GSK-3 alpha kinase. inhibition, % at 10 µM. ADP-Glo luminescence, 60 min. P49840. hit rate 0.1% among 320,000. AID 2650;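 active = more than half of replicates show inhibition above 20%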;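 also: GST-tagged GSK-3 alpha with peptide substrate and 25 µM ATP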
STK33 inh: blocks human STK33 kinase activity. Q9BYT3. purified STK33, MBP phosphorylation, ADP-Glo luminescence. inhibition, % at 10 µM. hit rate 0.073% among 320,000;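 active = inhibition at or above 25%, using the most active replicate where run in duplicate; inactive = inhibition below 25%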
GSK3beta inhib: human GSK3beta kinase inhibition | GST-GSK3beta kinase, ADP-Glo luminescence, 60 min; stronger effect = lower value | activity score (negative = inhibition), % at 10 µM | P49841 | hit rate 0.038% among 300,000;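 active = more than half of replicate wells score below -50%, meaning over 50% inhibition versus plate controls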
Target sequence (P49841 whole entry, looked up): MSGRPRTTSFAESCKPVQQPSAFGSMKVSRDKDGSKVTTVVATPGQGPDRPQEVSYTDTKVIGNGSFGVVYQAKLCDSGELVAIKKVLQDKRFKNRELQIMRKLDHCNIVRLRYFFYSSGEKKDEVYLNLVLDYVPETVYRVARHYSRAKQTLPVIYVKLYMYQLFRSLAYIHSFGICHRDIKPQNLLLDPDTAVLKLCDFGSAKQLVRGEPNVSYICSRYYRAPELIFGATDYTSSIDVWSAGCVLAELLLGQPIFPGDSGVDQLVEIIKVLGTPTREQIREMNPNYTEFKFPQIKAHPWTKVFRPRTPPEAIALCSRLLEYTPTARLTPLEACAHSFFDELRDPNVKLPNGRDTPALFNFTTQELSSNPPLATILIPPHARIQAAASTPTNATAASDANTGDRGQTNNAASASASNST
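Assay system: GST-tagged human GSK3beta kinase, cell-free; Input: 1.6 ng GSK3beta; Medium: Tris/MgCl2 kinase buffer; Timing: 60 min enzyme reaction, room temperature; Signal: ADP-Glo luminescence quantifying ADP generated by kinase; Evaluation: score relative to plate controls; Benchmarks: DMSO neutral wells and GW8510 at 20 µM as positive.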
PolyA inhibitor: yeast polyadenylation inhibition; S. cerevisiae SKY197-pL101 polyadenylation reporter, beta-gal luminescence; efflux-impaired pdr1/pdr3 knockout yeast; score 100 = 6 SD above DMSO; activity score, % at 12 µM; hit rate 0.02% among 300,000; AID 1875;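 active = lowest replicate activity score at least 50, where 100 means six control SD above control mean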;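 also: yeast exposed to compound for 9 h at 30 °C; higher score means more reporter readthrough which indicates perturbed polyadenylation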
Efflux pump mplx: antifungal efflux pump inhibition, Nile Red retention | AID 485275 | inhibition, % at 10 µM | hit rate 0.44% among 330,000 | S. cerevisiae Candida pump triplex;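 active = plate passing quality check with inhibition over a set limit, or well fluorescence over plate mean plus 4 SD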;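 also: Nile Red retained in pooled yeast measured as flow cytometry median fluorescence; higher means more Nile Red kept so more efflux inhibition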
Cmpd fluor yeast: compound fluorescence in yeast efflux pump counter-screen | S. cerevisiae AD/pABC3, flow cytometry | fluorescence ratio to DMSO, % at 10 µM | AID 588517 | hit rate 4% among 1,700 | shares compounds with Efflux pump mplx;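 active = fluorescence ratio to DMSO above its plate's cutoff, the plate mean ratio plus 5 SD, cut at about 210% in these data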;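 also: unstained yeast with no Nile Red so the signal is compound autofluorescence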
Mdr1 pump inh: blocks the Candida albicans Mdr1 efflux pump in yeast. shares compounds with Efflux pump mplx. S. cerevisiae AD/CaMDR1, Nile Red efflux, flow cytometry. inhibition, % at 10 µM. hit rate 1% among 1,700. AID 588518; in the data active = inhibition above about 26%;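 also: higher means more Nile Red retained so more efflux inhibition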
CaCdr2 efflux inh: inhibitors of Candida albicans Cdr2 efflux pump; shares compounds with Efflux pump mplx; S. cerevisiae AD/CaCDR2, Nile Red retention, flow cytometry; Nile Red retention ratio vs DMSO, % at 10 µM; hit rate 4% among 1,700; in the data active = Nile Red retention ratio vs DMSO above about 190%;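 also: higher ratio means more blocking of Cdr2 efflux of the dye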
CaCdr1 efflux inh: inhibitors of Candida albicans Cdr1 efflux pump; S. cerevisiae AD/CaCDR1, Nile Red efflux, flow cytometry; AID 588522; inhibition, % at 10 µM; shares compounds with Efflux pump mplx; hit rate 1% among 1,700;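 active = inhibition above the screen-wide mean plus twice its standard deviation, cut at about 32% in these data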
Hits are given with their value; n = inactive; u = inconclusive; x = not tested or not shown.

SMILES	GSK3A inh	STK33 inh	GSK3beta inhib	PolyA inhibitor	Efflux pump mplx	Cmpd fluor yeast	Mdr1 pump inh	CaCdr2 efflux inh	CaCdr1 efflux inh
CCOC(=O)c1nc(Nc2ccccc2C)c2ccccc2n1	n	n	n	n	0.9	n	n	n	n
Cc1ccc(-n2nc3c(=O)n(CCCC(=O)NCCc4ccccc4)nc(C)c3c2C)cc1	n	n	n	n	n	x	x	x	x
CCS(=O)(=O)c1ccc(O)c(NC(=O)c2cc(-c3ccccn3)nc3ccccc23)c1	n	n	x	x	n	x	x	x	x
CC(C)(C)C(=O)N1NC(=Nc2ccccc2)SC1(C)C	n	n	n	n	n	x	x	x	x
CCNc1nc2[nH]c(=O)c3c(c2s1)OC(N)=C(C#N)C3c1ccc(C)cc1 (stereo not drawn)	n	n	n	n	n	x	x	x	x
CSc1nc(-c2ccccc2)nc(N2CCCC2)c1C(C)=O	n	n	n	n	n	x	x	x	x
Cc1ccc(C)c(Cn2c(=O)n(C)c(=O)c3sccc32)c1	n	n	n	n	n	x	x	x	x
Fc1ccc(CN2CCN(c3ncnc4scc(-c5ccccc5)c34)CC2)cc1	n	n	n	n	1.7	n	n	n	n
CN(c1ccc(C(=O)NCc2ccncc2)cc1)S(=O)(=O)c1ccc(Cl)cc1	n	n	n	n	n	x	x	x	x
CCC(=O)N1CCN(c2ccc(Cl)cc2NC(=O)c2ccc3c(c2)OCCO3)CC1	n	n	n	n	0.8	n	n	n	n
COc1cc([C@H]2Oc3c(OC)cc(CCCO[C@@H]4O[C@H](CO)[C@@H](O)[C@H](O)[C@H]4O)cc3[C@@H]2CO)ccc1O	n	n	x	x	n	x	x	x	x
CCCCCCCC(=O)N/N=C(\C)c1ccc(N)cc1	n	n	n	n	n	x	x	x	x
CN(C(=O)COC(=O)c1ccc(=O)n(Cc2ccccc2)n1)c1ccccc1	n	n	n	n	n	x	x	x	x
CCN(CC)c1ccc(/C=C(\C#N)c2ccccn2)cc1	x	n	n	n	n	x	x	x	x
CCOC(=O)C(NC(=O)c1cccc(Cl)c1)(Nc1nnc(C)s1)C(F)(F)F (stereo not drawn)	n	n	n	n	9.7	n	n	n	n
Fc1ccc(-c2csc3[n+]2CCS3)cc1	n	n	n	n	3.0	n	n	n	n
O=C(Cn1cncn1)c1ccccc1Br	n	n	n	n	n	x	x	x	x
CCOc1ccc(CNC(=O)NS(=O)(=O)c2ccc(OC)cc2)cc1	n	n	n	n	5.9	n	n	n	n
Cc1cc(S(=O)(=O)N2CCOCC2)ccc1OCC(=O)Nc1ccc(Br)cc1F	n	n	n	n	0.9	n	n	n	n
COc1ccc(NC(=O)c2ccc3[nH]c(C)c(C)c3c2)cc1	n	n	n	n	n	x	x	x	x
CC(C)(C)c1ccc(OCCOc2ccc(C(C)(C)C)cc2NC=O)c(NC=O)c1	n	n	n	n	0.6	n	n	n	n
O=C(Cc1cccs1)N1CCN=C1SCc1ccccc1Cl	n	n	n	n	1.0	n	n	n	n
Cc1cc(N/N=C/c2ccccc2[N+](=O)[O-])nc(-n2nc(C)cc2C)n1	n	n	n	n	0.8	n	n	n	n
COc1ccc(C(C(=O)NC(C)(C)C)N(Cc2ccco2)C(=O)CCC(=O)Nc2cc(C)on2)cc1 (stereo not drawn)	n	n	n	n	n	n	n	n	n
COC(=O)c1cc(OC)c(OC)cc1NC(=O)c1cc(-c2ccccc2)nc2ccccc12	n	n	n	n	n	n	n	n	n
SMILES	GSK3A inh	STK33 inh	GSK3beta inhib	PolyA inhibitor	Efflux pump mplx	Cmpd fluor yeast	Mdr1 pump inh	CaCdr2 efflux inh	CaCdr1 efflux inh
COC(=O)c1ccc(C2OCC(C)(C)CO2)cc1	n	n	n	n	1.1	n	n	n	n
Fc1ccc(-c2csc3ncnc(N4CCN(Cc5ccccc5)CC4)c23)cc1	n	n	n	n	n	x	x	x	x
Cc1ccc(C)c(C(=O)CN2C(=O)NC3(CCC(C)CC3)C2=O)c1 (stereo not drawn)	x	x	n	n	n	x	x	x	x
Cc1nnc(Nc2ccc(C(=O)NCCO)cc2)c2ccccc12	n	n	n	n	n	x	x	x	x
O=C(COC(=O)/C=C/c1cccc([N+](=O)[O-])c1)Nc1ccc(Cl)cn1	n	n	x	x	n	x	x	x	x
CCOc1ccc(S(=O)(=O)NN=C(C)c2cccnc2)cc1	n	n	x	x	n	x	x	x	x
c1ccc(-c2sc3ccccc3c2-c2ccc(OCCN3CCCC3)cc2)cc1	n	n	x	x	n	x	x	x	x
O=C(CCSc1nc(-c2ccco2)cc(C(F)(F)F)n1)N1CCN(c2ccccc2)CC1	n	n	n	n	0.5	n	n	n	n
COc1cccc(-c2nnc(SC(C(=O)c3c[nH]c4ccccc34)c3ccccc3)n2C)c1 (stereo not drawn)	n	n	n	n	0.8	n	n	n	n
CCOC(=O)[C@H]1[C@H]2COc3ccccc3[C@@H]2N2C(=O)c3ccccc3NC(=O)[C@@]12C	n	n	x	x	x	x	x	x	x
O=C(COC(=O)[C@H](Cc1ccccc1)NC(=O)c1cccs1)NC1CCCCC1	n	n	n	n	18	n	n	n	n
O=c1/c(=C\c2cc([N+](=O)[O-])cc([N+](=O)[O-])c2O)sc2nc3ccccc3n12	n	n	x	x	n	x	x	x	x
CCOC(=O)CC1C(=O)NCCN1C1CCCC1 (stereo not drawn)	n	n	n	n	n	x	x	x	x
COc1ccc2c(c1)CC/C(=C/c1ccco1)C2=O	n	n	n	n	20	n	n	n	n
CCCCN(CC)C(=O)Cn1nc(Cc2ccncc2)c2ccccc2c1=O	n	n	n	n	n	x	x	x	x
COc1ccc(/C=C2\SC(=S)N(CCCC(=O)Nc3cccc(C(=O)O)c3)C2=O)cc1OC	n	n	n	n	7.2	n	n	n	n
Cc1cc2c(cc1S(=O)(=O)N1CCN(c3cccc(C)c3C)CC1)OCC(=O)N2	n	n	n	n	n	x	x	x	x
COc1cccc(CN(C)C(=O)c2cc(S(=O)(=O)N3CCCC3)ccc2C)c1OC	n	n	x	x	n	x	x	x	x
Cc1nn(CCC(=O)NCc2ccc(OC(C)C)cc2)c(=O)c2nn(-c3ccccc3)c(C)c12	n	n	n	n	n	n	n	n	n
FC(F)(F)c1cc(-c2ccco2)nc(N2CCN(c3ccccc3)CC2)n1	n	n	n	n	n	x	x	x	x
CCN1CCN(Cc2c(O)ccc3c2O/C(=C\C=C\c2ccccc2OC)C3=O)CC1	n	n	n	n	24	n	n	n	n
CC(=O)c1cccc(NC(=O)c2ccc3c(c2)CCCC3)c1	n	n	n	n	n	x	x	x	x
COc1ccc(OC)c(CNn2c(-c3cccc(C)c3)nc3ccccc3c2=O)c1	n	n	n	n	0.7	n	n	n	n
Cn1cccc1Cc1nnc(SCC(=O)Nc2ccc(F)cc2)n1-c1ccc(F)cc1	x	n	n	u	n	x	x	x	x
O=C(NCCCN1CCOCC1)Nc1ccc(Cc2ccc(NC(=O)NCCCN3CCOCC3)cc2)cc1	n	n	n	n	6.8	n	n	n	n
